These results are taken from ChEMBL document CHEMBL3352174, “Identification of a New RXRα Antagonist Targeting the Coregulator-Binding Site” (ACS Med Chem Lett, 2014).

Positions count from the first letter of the chain named. Calls of active or inactive are those of the source. The rule behind the calls is not given here.

One assay deals with HepG2. As to the kind of experiment: Induction of apoptosis in human HepG2 cells assessed as PARP cleavage at 5 and 10 uM by immunoblotting method. The assay is classed as functional, cell-based. In outline: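 A549 or HepG2 cells were treated with compound for 24 h, with or without subsequent TNFα (20 ng/mL) for 30 min. Lysates were immunoblotted for PARP cleavage as the apoptosis marker. One of three to five similar experiments shown.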

For the next assay, the system named is A549. As to the kind of experiment: Induction of apoptosis in TNFalpha-stimulated human A549 cells assessed as PARP cleavage at 5 and 10 uM pre-treated for 24 hrs before TNFalpha addition in presence of RXRalpha siRNA by immunoblotting method. In kind it is functional, cell-based. In outline: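 A549 cells were transfected with RXRα siRNA or control siRNA for 48 h. They were then treated with compound for 24 h, followed by TNFα (20 ng/mL) for 30 min. Lysates were analyzed by Western blot for AKT activation and PARP cleavage.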
(In general: Immunoblotting shows a protein as a band on a membrane.)

In assay [1] the target is T1, Estrogen receptor (Homo sapiens) (UniProt P03372).
T1 sequence (whole entry): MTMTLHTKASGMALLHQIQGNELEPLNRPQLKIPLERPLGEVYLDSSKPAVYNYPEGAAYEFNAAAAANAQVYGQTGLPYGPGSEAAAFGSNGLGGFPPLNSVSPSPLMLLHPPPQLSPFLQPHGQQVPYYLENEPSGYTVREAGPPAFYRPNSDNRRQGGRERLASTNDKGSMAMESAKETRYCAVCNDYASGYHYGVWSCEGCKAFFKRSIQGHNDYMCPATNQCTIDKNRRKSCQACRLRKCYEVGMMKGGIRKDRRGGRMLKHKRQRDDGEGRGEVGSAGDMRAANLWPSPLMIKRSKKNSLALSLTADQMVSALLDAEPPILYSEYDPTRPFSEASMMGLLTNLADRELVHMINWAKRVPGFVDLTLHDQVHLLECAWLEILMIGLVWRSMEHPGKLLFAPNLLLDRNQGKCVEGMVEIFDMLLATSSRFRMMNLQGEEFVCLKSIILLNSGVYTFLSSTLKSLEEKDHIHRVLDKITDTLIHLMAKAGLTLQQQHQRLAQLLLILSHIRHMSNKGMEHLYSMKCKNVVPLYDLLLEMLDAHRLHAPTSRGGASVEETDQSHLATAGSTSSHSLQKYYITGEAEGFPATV
Description: Antagonist activity against estrogen receptor ligand binding domain (unknown origin) expressed in human MCF7 cells assessed as inhibition of propyl pyrazole-induced receptor transactivation at 10 uM after 18 hrs by luciferase reporter gene based mammalian one-hybrid assay. The assay is classed as cell-based. In outline: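 MCF-7 cells co-transfected with pG5-Luc and the pBind-LBD fusion: Nur77, RARγ or ER. Agonists were all-trans-RA 10⁻⁷ M for RARγ and Nur77, and propyl pyrazole triol 10 μM for ER. Compound at 10 μM for 18 h. Dual-luciferase read-out normalized to Renilla. Mean ± SD.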
Background: A reporter such as luciferase makes a cellular process visible.

The subject of assay [2] is T2, Retinoic acid receptor RXR-alpha (Homo sapiens), P19793 [V298S].
T2 sequence (whole entry): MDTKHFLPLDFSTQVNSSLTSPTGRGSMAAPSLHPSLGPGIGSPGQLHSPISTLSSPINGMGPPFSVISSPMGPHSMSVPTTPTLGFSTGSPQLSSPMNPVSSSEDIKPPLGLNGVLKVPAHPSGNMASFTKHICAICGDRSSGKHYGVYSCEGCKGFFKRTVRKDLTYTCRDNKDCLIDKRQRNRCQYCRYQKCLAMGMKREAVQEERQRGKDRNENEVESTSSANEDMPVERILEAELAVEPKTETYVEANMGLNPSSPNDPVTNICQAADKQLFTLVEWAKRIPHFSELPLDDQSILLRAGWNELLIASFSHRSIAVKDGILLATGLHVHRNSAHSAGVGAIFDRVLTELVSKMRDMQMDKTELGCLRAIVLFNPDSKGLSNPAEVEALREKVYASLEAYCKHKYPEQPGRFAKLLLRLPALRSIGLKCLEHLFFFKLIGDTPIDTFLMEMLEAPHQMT
As to the kind of experiment: Antagonist activity against RXRalpha V298S mutant (unknown origin) expressed in human HEK293T cells assessed as inhibition of 9-cis-RA-induced receptor transactivation at 1 to 10 uM after 18 hrs by luciferase reporter gene based mammalian one-hybrid assay. As to conditions: HEK-293T. The assay is classed as cell-based. In a few lines:
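HEK-293T cells co-transfected with pG5-Luc and an RXRα mutant vector (V298S as pBind fusion; A272W, C432W LBP mutants). […] Luciferase read-out. Mean ± SD.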

For assay [3], the target named is T3, Retinoic acid receptor RXR-alpha (Homo sapiens) (UniProt P19793).
T3 sequence (whole entry): T2 sequence (whole entry) with S298V
Description: Antagonist activity against RXRalpha in human A549 cells assessed as inhibition of AKT phosphorylation at 5 and 10 uM after 24 hrs by Western blotting method. The assay is classed as cell-based. In a few lines: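 A549 or HepG2 cells were exposed to compound for 24 h, then with or without TNFα (20 ng/mL) for 30 min more. Lysates were immunoblotted for AKT activation. One of three to five similar experiments shown.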

The subject of assay [4] is T4, Retinoic acid receptor RXR-alpha (Homo sapiens), P19793 [C432W].
T4 sequence (whole entry): T2 sequence (whole entry) with S298V, C432W
Description: Antagonist activity against RXRalpha C432W/F313A mutant (unknown origin) expressed in human HEK293T cells assessed as inhibition of constitutive receptor transactivation at 1 to 10 uM after 18 hrs by luciferase reporter gene based mammalian one-hybrid assay. The conditions noted are these: HEK-293T.

Consider `Cc1cc(=O)oc2c(/C=N/NC(=O)CSc3nc4ccccc4s3)c(O)ccc12`, for which the outcome in the assay with HepG2 was Active. Also, the outcome with A549 was inactive. Further, the inhibition entry in assay [1] and in assay [2] was “inactive” in each case. Besides, the inhibition result in assay [3] and in assay [4] was “Dose-dependent effect” in each case.
